ChEMBL document CHEMBL1145811, “Synthesis and antibacterial activity of a novel series of acylides: 3-O-(3-pyridyl)acetylerythromycin A derivatives” (J Med Chem, 2003)
Converted amounts (≈) assume the structure as drawn.

Key:
Format in all cases: functional
Mus musculus [1] = assay: Survival rate of mouse inoculated intraperitoneally with 5.05*10e7 CFU of erythromycin-susceptible strain Streptococcus pneumoniae IID553 after treatment with 0.3 mg of compound
Method in brief: (§1)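 Mouse protection test: mice were infected intraperitoneally with 5.05 × 10^7 CFU/mouse, then given the macrolide orally 1 h after inoculation. Survival was recorded as the read-out.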

Mus musculus [2] = assay: Effective dose in vivo, in mouse inoculated intraperitoneally with 5.09*10e7 CFU of erythromycin susceptible strain Staphylococcus aureus Smith; conditions: ip
Method in brief: (§2)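 Mouse protection test: mice were infected intraperitoneally with erythromycin-susceptible S. aureus Smith or S. pneumoniae IID553. Compounds were given orally 1 h after inoculation.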

Mus musculus [3] = assay: Survival rate of mouse inoculated intraperitoneally with 5.05*10e7 CFU of erythromycin-susceptible strain Streptococcus pneumoniae IID553 after treatment with 3 mg of compound; method in brief: as §1
Mus musculus [4] = assay: Effective dose in vivo, in mouse inoculated intraperitoneally with 7.05*10e2 CFU of erythromycin susceptible strain Streptococcus pneumoniae IID553; conditions: ip; method in brief: as §2
Streptococcus pneumoniae [5] = assay: In vitro minimum inhibitory concentration for antibacterial activity against Streptococcus pneumoniae 210 (efflux-resistant strain encoded by the mef(A) gene)
Method in brief: (§3)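 Agar dilution MIC determined by the Japan Society of Chemotherapy standard method for aerobic bacteria.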

Haemophilus influenzae [6] = assay: In vitro minimum inhibitory concentration for antibacterial activity against Haemophilus influenzae ATCC 33533 (ampicillin-resistant strain that produces beta-lactamase); method in brief: as §3
Streptococcus pneumoniae [7] = assay: In vitro minimum inhibitory concentration for antibacterial activity against erythromycin susceptible strain Streptococcus pneumoniae IID553
Staphylococcus aureus [8] = assay: In vitro minimum inhibitory concentration for antibacterial activity against erythromycin-susceptible strain Staphylococcus aureus […]
Method in brief: (§4)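 MIC by agar dilution following the Japan Society of Chemotherapy standard method for aerobic bacteria. S. aureus 209P-JC and S. pneumoniae IID553 are erythromycin-susceptible strains.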

Streptococcus pneumoniae [9] = assay: In vitro minimum inhibitory concentration for antibacterial activity against Streptococcus pneumoniae 211 (MLSb-resistant strain encoded by the erm(B) gene); method in brief: as §3
Streptococcus pneumoniae [10] = assay: In vitro minimum inhibitory concentration for antibacterial activity against erythromycin-susceptible strain Streptococcus pneumoniae IID553; method in brief: as §4
Staphylococcus aureus [11] = assay: In vitro minimum inhibitory concentration for antibacterial activity against erythromycin susceptible strain Staphylococcus aureus Smith
Haemophilus influenzae [12] = assay: In vitro minimum inhibitory concentration for antibacterial activity against Haemophilus influenzae ATCC 43095 (ampicillin-susceptible strain that does not produce beta-lactamase); method in brief: as §3
Staphylococcus aureus [13] = assay: In vitro minimum inhibitory concentration for antibacterial activity against Staphylococcus aureus SR138 (constitutively MLSb-resistant strain encoded by the erm(A) gene); method in brief: as §3
Staphylococcus aureus [14] = assay: In vitro minimum inhibitory concentration for antibacterial activity against Staphylococcus aureus B1 (inducibly MLSb-resistant strain encoded by the erm(C) gene); method in brief: as §3

| SMILES | Survival rate (Mus musculus [1]) [%] | ED50 (Mus musculus [2]) [mg/kg] | Survival rate (Mus musculus [3]) [%] | ED50 (Mus musculus [4]) [mg/kg] | MIC (Streptococcus pneumoniae [5]) [µg/mL] | MIC (Haemophilus influenzae [6]) [µg/mL] | MIC (Streptococcus pneumoniae [7]) [µg/mL] | MIC (Staphylococcus aureus [8]) [µg/mL] | MIC (Streptococcus pneumoniae [9]) [µg/mL] | MIC (Streptococcus pneumoniae [10]) [µg/mL] | MIC (Staphylococcus aureus [11]) [µg/mL] | MIC (Haemophilus influenzae [12]) [µg/mL] | MIC (Staphylococcus aureus [13]) [µg/mL] | MIC (Staphylococcus aureus [14]) [µg/mL] |
| --- | --- | --- | --- | --- | --- | --- | --- | --- | --- | --- | --- | --- | --- | --- |
| CC[C@H]1OC(=O)[C@H](C)[C@@H](O[C@H]2C[C@@](C)(OC)[C@@H](O)[C@H](C)O2)[C@H](C)[C@@H](O[C@@H]2O[C@H](C)C[C@H](N(C)C)[C@H]2O)[C@](C)(O)C[C@@H](C)CN(C)[C@H](C)[C@@H](O)[C@]1(C)O [AZITHROMYCIN] | 50 | 15.7 | 100 | 13.9 | 0.78 (≈ 1.04 µM) | 1.56 (≈ 2.08 µM) | 0.1 (≈ 0.134 µM) | 0.39 (≈ 0.521 µM) | > 100 | 0.1 (≈ 0.134 µM) | 0.78 (≈ 1.04 µM) | 1.56 (≈ 2.08 µM) | > 100 | > 100 |
| CC[C@H]1OC(=O)[C@H](C)[C@@H](O[C@H]2C[C@@](C)(OC)[C@@H](O)[C@H](C)O2)[C@H](C)[C@@H](O[C@@H]2O[C@H](C)C[C@H](N(C)C)[C@H]2O)[C@](C)(O)C[C@@H](C)C(=O)[C@H](C)[C@@H](O)[C@]1(C)O [ERYTHROMYCIN] | – | 56.6 | – | 111 | – | – | 0.1 (≈ 0.136 µM) | – | – | – | 0.2 (≈ 0.273 µM) | – | – | – |
